The target of this test is Epidermal growth factor receptor (Homo sapiens) (UniProt P00533). The experiment in a line: Inhibition of EGFR at 10 uM. An outline of the steps:
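ELISA autophosphorylation-type assay. Wells were coated overnight at 4 °C with 50 µg/ml poly(Glu:Tyr, 4:1) in PBS. The kinase reaction ran 20 min in 50 mM HEPES, 125 mM NaCl, 10 mM MgCl2, pH 7.4, with 100 µM ATP and compound at 10 µM. Phosphotyrosine was detected with HRP anti-phosphotyrosine antibody and TMB, acid-stopped, and read at A450.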

Molecules are shown by their SMILES. Calls of active or inactive are those of the source. The rule behind the calls is not given here.

Epidermal growth factor receptor (Homo sapiens), sequence (P00533 whole entry): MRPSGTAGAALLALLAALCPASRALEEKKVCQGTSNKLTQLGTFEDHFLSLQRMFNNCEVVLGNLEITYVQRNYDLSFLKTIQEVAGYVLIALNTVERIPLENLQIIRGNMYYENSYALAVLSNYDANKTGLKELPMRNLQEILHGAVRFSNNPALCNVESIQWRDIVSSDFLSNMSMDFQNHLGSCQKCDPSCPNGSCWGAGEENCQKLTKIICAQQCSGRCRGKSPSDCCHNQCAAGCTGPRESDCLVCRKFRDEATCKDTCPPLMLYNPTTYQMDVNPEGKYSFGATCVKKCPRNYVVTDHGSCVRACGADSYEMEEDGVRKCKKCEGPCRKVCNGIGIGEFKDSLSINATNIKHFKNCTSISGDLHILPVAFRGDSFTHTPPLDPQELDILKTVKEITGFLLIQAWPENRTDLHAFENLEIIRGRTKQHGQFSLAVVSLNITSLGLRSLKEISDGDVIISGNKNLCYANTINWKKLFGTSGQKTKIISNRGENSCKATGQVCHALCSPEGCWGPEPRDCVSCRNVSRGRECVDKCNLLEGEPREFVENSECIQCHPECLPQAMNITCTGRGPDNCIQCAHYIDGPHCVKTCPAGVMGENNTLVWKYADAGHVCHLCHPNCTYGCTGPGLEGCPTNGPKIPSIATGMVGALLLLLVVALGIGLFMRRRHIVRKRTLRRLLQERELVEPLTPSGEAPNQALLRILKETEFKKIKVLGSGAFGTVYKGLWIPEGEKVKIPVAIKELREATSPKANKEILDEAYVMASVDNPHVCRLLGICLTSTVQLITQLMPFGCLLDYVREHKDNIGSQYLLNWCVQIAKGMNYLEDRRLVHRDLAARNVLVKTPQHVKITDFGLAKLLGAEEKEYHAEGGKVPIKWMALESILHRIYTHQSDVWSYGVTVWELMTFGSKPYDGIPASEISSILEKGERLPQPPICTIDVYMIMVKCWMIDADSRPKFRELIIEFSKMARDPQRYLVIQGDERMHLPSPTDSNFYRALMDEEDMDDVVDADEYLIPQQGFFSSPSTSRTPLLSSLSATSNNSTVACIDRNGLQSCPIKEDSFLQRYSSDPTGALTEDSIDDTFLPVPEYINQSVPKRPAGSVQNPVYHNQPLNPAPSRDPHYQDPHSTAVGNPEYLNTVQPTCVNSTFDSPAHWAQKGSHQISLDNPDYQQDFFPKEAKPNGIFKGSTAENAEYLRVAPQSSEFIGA

Take `COc1cc(OCc2ccncc2)c(C(=O)Nc2ccc(Cl)cc2)cc1OC`: the result was inactive.

With `O=C(Nc1ccccc1C(F)(F)F)c1ccccc1OCc1ccncc1`, the outcome was inactive.

Consider `COc1cc(OCc2ccncc2)c(C(=O)Nc2ccccc2Cl)cc1OC`, for which the outcome was inactive.

With `N=C(Nc1ccc(Cl)cc1)c1ccccc1NCc1ccncc1`, the result was inactive.

Consider `COc1cc(NCc2ccncc2)c(C(=N)Nc2ccc(Cl)cc2)cc1OC`, for which the result was inactive.

Regarding `O=C(Nc1cnccn1)c1ccccc1NCc1ccncc1`, the result was inactive.

For `COc1cc(OCc2ccncc2)c(C(=N)Nc2ccccc2C(F)(F)F)cc1OC`, the outcome was inactive.

For the compound `N=C(Nc1ccccc1C(F)(F)F)c1ccccc1NCc1ccncc1`, the outcome was inactive.

In the case of `COc1cc(NCc2ccncc2)c(C(=O)Nc2cnccn2)cc1OC`, the outcome was inactive.

On to `COc1cc(OCc2ccncc2)c(C(=O)Nc2ncccn2)cc1OC`, for which the result was inactive.

Take `O=C(Nc1ncccn1)c1ccccc1NCc1ccncc1`: the result was inactive.

For the compound `N=C(Nc1ccc(Cl)cc1)c1ccccc1OCc1ccncc1`, the outcome was inactive.

For the compound `COc1cc(OCc2ccncc2)c(C(=N)Nc2ccccc2Cl)cc1OC`, the result was inactive.

Consider `N=C(Nc1ccccc1Cl)c1ccccc1OCc1ccncc1`, for which the result was inactive.

With `O=C(Nc1ccccn1)c1ccccc1NCc1ccncc1`, the result was inactive.

Turning to `COc1cc(NCc2ccncc2)c(C(=N)Nc2ccccc2Cl)cc1OC`, the outcome was inactive.

With `COc1cc(NCc2ccncc2)c(C(=O)Nc2ccccn2)cc1OC`, the result was inactive.

For the compound `COc1cc(NCc2ccncc2)c(C(=O)Nc2ncccn2)cc1OC`, the result was inactive.

In the case of `N=C(Nc1ccccc1Cl)c1ccccc1NCc1ccncc1`, the outcome was inactive.

For `COc1cc(OCc2ccncc2)c(C(=N)Nc2ccc(Cl)cc2)cc1OC`, the result was inactive.

Consider `COc1cc(OCc2ccncc2)c(C(=O)Nc2ccccn2)cc1OC`, for which the outcome was inactive.

For `COc1cc(OCc2ccncc2)c(C(=O)Nc2ccccc2C(F)(F)F)cc1OC`, the result was inactive.

For the compound `O=C(Nc1ccccc1Cl)c1ccccc1OCc1ccncc1`, the outcome was inactive.

Take `N=C(Nc1ccccc1C(F)(F)F)c1ccccc1OCc1ccncc1`: the outcome was inactive.

Regarding `COc1cc(OCc2ccncc2)c(C(=O)Nc2cnccn2)cc1OC`, the outcome was inactive.

As to `COc1cc(NCc2ccncc2)c(C(=N)Nc2ccccc2C(F)(F)F)cc1OC`, the outcome was inactive.
